Experimental data as given in paper PMC4153963 (Drugs in R&D, 2014).
“Also recorded” adds a separate entry of the source. Read-outs that look alike come from different tables or passages of the source. Each block holds one compound with its values, some of them ahead of it.

Assays:
[1] = cited from earlier work
[2] = biological target: cytochrome P450 (CYP) 2C19 (Homo sapiens, UniProt P33261); experiment: Drug-drug interaction of IPE with omeprazole, a CYP2C19 substrate; assay type: in vivo, human (healthy adult subjects); settings: IPE 4 g/day at steady state, omeprazole 40 mg/day
[3] = Safety assessments; assay type: in vivo, human (healthy adult subjects); settings: healthy subjects
Outline: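 Open-label single-centre phase I crossover, healthy adults. Oral H+/K+ ATPase inhibitor 40-mg delayed-release capsule once daily, 1 h before breakfast, days 1–7 and 19–25. Omega-3 ethyl ester 4 g/day as two 1-g capsules twice daily with or after meals, days 12–29. Monitored adverse events, chemistry, hematology, urinalysis, blood pressure, heart rate, respiratory rate, oral temperature and physical examinations.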

[4] = system: CYP3A4; settings: IPE 4 g/day; cited from earlier work
[5] = system: CYP2C8; settings: IPE 4 g/day; cited from earlier work
[6] = system: CYP2C9; settings: IPE 4 g/day; cited from earlier work
[7] = system: serum TG levels; settings: IPE 4 g/day, MARINE and ANCHOR studies; cited from earlier work
[8] = assay type: in vivo, human (healthy adult subjects); settings: for K el: omeprazole 40 mg/day, mean (SD), n = 28
[9] = healthy subjects; cited from earlier work

cytochrome P450 (CYP) 2C19, sequence (P33261 whole entry): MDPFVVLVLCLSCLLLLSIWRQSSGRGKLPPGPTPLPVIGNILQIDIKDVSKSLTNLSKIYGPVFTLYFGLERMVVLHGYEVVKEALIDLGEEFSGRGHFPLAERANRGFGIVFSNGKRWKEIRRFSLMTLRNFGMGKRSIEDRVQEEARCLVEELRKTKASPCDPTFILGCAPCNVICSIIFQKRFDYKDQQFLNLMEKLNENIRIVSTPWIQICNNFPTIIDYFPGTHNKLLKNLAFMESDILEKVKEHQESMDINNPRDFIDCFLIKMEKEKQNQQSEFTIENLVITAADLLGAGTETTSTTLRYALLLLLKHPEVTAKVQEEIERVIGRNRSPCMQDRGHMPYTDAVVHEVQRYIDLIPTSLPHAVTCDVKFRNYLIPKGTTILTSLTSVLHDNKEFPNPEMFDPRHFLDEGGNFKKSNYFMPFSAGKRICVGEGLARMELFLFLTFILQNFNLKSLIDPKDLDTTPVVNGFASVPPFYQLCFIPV

Compound: CC/C=C\C/C=C\C/C=C\C/C=C\C/C=C\CCCC(=O)O [EPA, eicosapentaenoic acid]
Unesterified fraction of total EPA in plasma [1]: < 1% | Time to peak plasma concentrations of EPA ([1]; following oral dosing of IPE): approximately 5 h

Compound: CC/C=C\C/C=C\C/C=C\C/C=C\C/C=C\CCCC(=O)OCC [IPE, eicosapentaenoic acid ethyl ester]
Effect of IPE on AUC0–24 and C max of omeprazole (CYP2C19 substrate) [2]: did not significantly change; also recorded: did not inhibit | Safety and tolerability of co-administration of IPE with omeprazole ([3]; IPE 4 g/day with omeprazole 40 mg/day): safe and well tolerated | Effect of IPE on AUC or C max of atorvastatin (CYP3A4 substrate) [4]: did not display a significant effect | Effect of IPE on AUC or C max of rosiglitazone (CYP2C8 substrate) [5]: did not display a significant effect | Effect of IPE on AUC or C max of warfarin (CYP2C9 substrate) [6]: did not display a significant effect | Effect on LDL-C levels [7]: without significantly increasing | Effect on serum TG levels [7]: significantly reduce

AUC(0-t) ([8]; human, plasma, po, 40 mg/day): 3610 ng·h/mL | K el ([8]; with icosapent ethyl 4 g/day (day 25)): 0.62 (0.26) L/h | K el ([8]; without IPE (day 7)): 0.56 (0.22) L/h
Compound: COc1ccc2[nH]c([S+]([O-])Cc3ncc(C)c(OC)c3C)nc2c1 (centres unmarked) [Omeprazole]
Tolerability of omeprazole alone ([3]; omeprazole 40 mg/day): well tolerated | Elimination half-life [9]: 30 to 60 min
